Results on 10 compounds are retold here after PMC3839847 (Current topics in medicinal chemistry, 2012).

One assay has as its target CXCL12 (Homo sapiens, UniProt P48061). Briefly: 2D 1H-15N HSQC NMR titration, fragment binding to CXCL12. As to conditions: for CXCL12 chemical shift perturbations: 2D NMR titration, no meaningful affinity value could be fitted; for LE: ligand efficiency: free energy of binding divided by number of non-hydrogen atoms (kcal/mol/non-hydrogen atom).
For assay [1], the system named is CXCL12-induced chemotaxis of THP-1 monocytes. Briefly: in vitro chemotaxis assay, THP-1 monocytes with CXCL12. The class given is cell-based. The settings on record: read-out: IC50 of chemotaxis to CXCL12, 10 nM CXCL12. The essentials: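 Chemotaxis in vitro used THP-1 monocytes, which express CXCR4 endogenously, exposed to CXCL12 with or without each tetrazole fragment.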

In assay [2] the test system is CCL2 (MCP-1), activates the CCR2 receptor. Briefly: chemotaxis assay repeated with CCL2. The class given is cell-based. The settings on record: data not shown.

As to `CC(=O)Nc1ccccc1-c1nnn[nH]1` [Compound 10, N-(2-(1H-Tetrazol-5-yl)phenyl) acetamide], the “CXCL12 chemical shift perturbations” value on CXCL12 is reported as “small chemical shift perturbations”.

As a reminder, the Kd is a measure of binding affinity in units of concentration. A lower Kd goes with higher affinity. With `O=C(Nc1ccccc1)Nc1cccc(-c2nnn[nH]2)c1` [Compound 17, 1-(3-(1H-tetrazol-5-yl)phenyl)-3-phenylurea], at CXCL12, binding was put at a Kd of 126 ± 23 µM and the LE amounted to 0.25.

In the case of `O=C(Nc1ccccc1)Nc1ccc(-c2nnn[nH]2)cc1` [Compound 18, 1-(4-(1H-Tetrazol-5-yl)phenyl)-3-phenylurea], on CXCL12, the affinity, expressed as Kd, was 24 ± 28 µM and the LE worked out at 0.30. With `CC(=O)Nc1cccc(-c2nnn[nH]2)c1` [Compound 12, N-(3-(1H-tetrazol-5-yl)phenyl)acetamide], at CXCL12, the “CXCL12 chemical shift perturbations” value is on record as “small chemical shift perturbations”. On to `CC(=O)Nc1ccc(-c2nnn[nH]2)cc1` [Compound 14, N-(4-(1H-tetrazol-5-yl)phenyl)acetamide], for which, on CXCL12, the “CXCL12 chemical shift perturbations” value is listed as “small chemical shift perturbations”. At CXCL12, `O=C(Nc1ccccc1-c1nnn[nH]1)c1ccccc1` [Compound 11, N-(2-(1H-Tetrazol-5-yl)phenyl)benzamide] gave a Kd of 13 ± 7 µM and an LE of 0.33. On CXCL12, `O=C(Nc1cccc(-c2nnn[nH]2)c1)c1ccccc1` [Compound 13, N-(3-(1H-tetrazol-5-yl)phenyl)benzamide] registered a Kd of 50 ± 16 µM and an LE of 0.29. On CXCL12, `O=C(Nc1ccccc1)Nc1ccccc1-c1nnn[nH]1` [Compound 16, 1-(2-(1H-Tetrazol-5-yl)phenyl)-3-phenylurea] displayed a Kd of 327 ± 92 µM and an LE of 0.23.

Broadly, the IC50 is the midpoint of a concentration-inhibition curve. `O=C(Nc1ccc(-c2nn[nH]n2)cc1)Nc1cccc2ccccc12` [Compound 25]: the IC50 in assay [1] was 111 ± 24 µM. Moreover, in assay [2], the “specificity for CXCL12- versus CCL2-induced migration” value is on record as “specifically inhibits CXCL12-induced migration”. With `O=C(Nc1ccc(-c2nnn[nH]2)cc1)c1ccccc1` [Compound 15, N-(4-(1H-tetrazol-5-yl)phenyl)benzamide], at CXCL12, the Kd came out at 64 ± 23 µM and the LE turned out to be 0.29.
